# ChEMBL document CHEMBL2062469, “1-(2-Mercaptobenzenesulfonyl)-3-hydroxyguanidines--novel potent antiproliferatives, synthesis and in vitro biological activity” (2012)
# Columns and labels:
# Type in all cases: functional
# [1] = system: 786-0; test: Cytostatic activity against human 786-0 cells
# How it was run: (§1)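 NCI-60 human tumor cell line screen run by the US National Cancer Institute under the NIH Developmental Therapeutics Program protocol. A single-dose prescreen at 10 µM came first. Selected compounds then went into the 5-dose assay. Cytostatic activity is reported as GI50 (µM).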
# [2] = system: K562; test: Cytostatic activity against human K562 cells; how it was run: as §1
# [3] = system: ACHN; test: Cytostatic activity against human ACHN cells; how it was run: as §1
# [4] = system: COLO 205; test: Cytostatic activity against human COLO205 cells; how it was run: as §1
# [5] = system: MCF7; test: Cytostatic activity against human MCF7 cells; how it was run: as §1
# [6] = system: OVCAR-8; test: Cytostatic activity against human OVCAR8 cells; how it was run: as §1
# [7] = system: A498; test: Cytostatic activity against human A498 cells; how it was run: as §1
# [8] = system: HCC 2998; test: Cytostatic activity against human HCC2998 cells; how it was run: as §1
# [9] = system: MDA-MB-468; test: Cytostatic activity against human MDA-MB-468 cells; how it was run: as §1
# [10] = system: SK-MEL-28; test: Cytostatic activity against human SK-MEL-28 cells; how it was run: as §1
# [11] = system: SK-OV-3; test: Cytostatic activity against human SKOV3 cells; how it was run: as §1
# [12] = system: OVCAR-4; test: Cytostatic activity against human OVCAR4 cells; how it was run: as §1
# [13] = system: KM12; test: Cytostatic activity against human KM12 cells; how it was run: as §1
# [14] = system: NCI-H522; test: Cytostatic activity against human NCI-H522 cells; how it was run: as §1
# [15] = system: OVCAR-3; test: Cytostatic activity against human OVCAR3 cells; how it was run: as §1
# [16] = system: SN12C; test: Cytostatic activity against human SN12C cells; how it was run: as §1
# [17] = system: CAKI-1; test: Cytostatic activity against human Caki1 cells; how it was run: as §1
# [18] = system: NCI-H322M; test: Cytostatic activity against human NCI-H322M cells; how it was run: as §1
# [19] = system: IGROV-1; test: Cytostatic activity against human IGROV1 cells; how it was run: as §1
# [20] = system: HOP-62; test: Cytostatic activity against human HOP62 cells; how it was run: as §1
# [21] = system: NCI-H23; test: Cytostatic activity against human NCI-H23 cells; how it was run: as §1
# [22] = system: HOP-92; test: Cytostatic activity against human HOP92 cells; how it was run: as §1
# [23] = system: NCI-H226; test: Cytostatic activity against human NCI-H226 cells; how it was run: as §1
# [24] = system: T47D; test: Cytostatic activity against human T47D cells
# How it was run: (§2)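 Human tumour cell lines from the NCI-60 panel, tested at the US National Cancer Institute under the NIH Developmental Therapeutics Program protocol. A single-dose prescreen at 10 µM came first. Selected compounds then went to a 5-dose assay, which gave GI50 and TGI values in µM.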
# [25] = system: SK-MEL-5; test: Cytostatic activity against human SK-MEL-5 cells; how it was run: as §1
# [26] = system: NCI-H460; test: Cytostatic activity against human NCI-H460 cells; how it was run: as §1
# [27] = system: DU-145; test: Cytostatic activity against human DU145 cells; how it was run: as §1
# [28] = system: LOX IMVI; test: Cytostatic activity against human LOXIMVI cells; how it was run: as §1
# [29] = system: PC-3; test: Cytostatic activity against human PC3 cells; how it was run: as §1
# [30] = system: Hs-578T; test: Cytostatic activity against human Hs 578T cells; how it was run: as §1
# [31] = system: UACC-257; test: Cytostatic activity against human UACC257 cells; how it was run: as §2
# [32] = Cytostatic activity against human […] cells; how it was run: as §1
# [33] = system: MDA-MB-231; test: Cytostatic activity against human MDA-MB-231/ATCC cells; how it was run: as §1
# [34] = system: MOLT-4; test: Cytostatic activity against human MOLT4 cells; how it was run: as §1
# [35] = system: SF-295; test: Cytostatic activity against human SF295 cells; how it was run: as §1
# [36] = system: SW-620; test: Cytostatic activity against human SW620 cells; how it was run: as §2
# [37] = system: MDA-MB-435; test: Cytostatic activity against human MDA-MB-435 cells; how it was run: as §1
# [38] = system: EKVX; test: Cytostatic activity against human EKVX cells; how it was run: as §1
# [39] = system: UO-31; test: Cytostatic activity against human UO31 cells; how it was run: as §2
# [40] = system: OVCAR-5; test: Cytostatic activity against human OVCAR5 cells; how it was run: as §1
# [41] = system: RXF 393; test: Cytostatic activity against human RXF393 cells; how it was run: as §1
# [42] = system: M14; test: Cytostatic activity against human M14 cells; how it was run: as §1
# [43] = system: NCI/ADR-RES; test: Cytostatic activity against human NCI-ADR-RES cells; how it was run: as §1
# [44] = system: BT-549; test: Cytostatic activity against human BT549 cells; how it was run: as §1
# [45] = system: HCT-15; test: Cytostatic activity against human HCT15 cells; how it was run: as §1
# [46] = system: SNB-75; test: Cytostatic activity against human SNB75 cells; how it was run: as §2
# [47] = system: HT-29; test: Cytostatic activity against human HT-29 cells; how it was run: as §1
# [48] = system: SR; test: Cytostatic activity against human SR cells; how it was run: as §2
# [49] = system: U-251; test: Cytostatic activity against human U251 cells; how it was run: as §2
# [50] = system: SF-268; test: Cytostatic activity against human SF268 cells; how it was run: as §1
# [51] = system: Malme-3M; test: Cytostatic activity against human MALME-3M cells; how it was run: as §1
# [52] = system: SNB-19; test: Cytostatic activity against human SNB19 cells; how it was run: as §1
# [53] = system: SK-MEL-2; test: Cytostatic activity against human SK-MEL-2 cells; how it was run: as §1
# [54] = system: CCRF-CEM; test: Cytostatic activity against human CCRF-CEM cells; how it was run: as §1
# [55] = system: HCT-116; test: Cytostatic activity against human HCT116 cells; how it was run: as §1
# [56] = system: UACC-62; test: Cytostatic activity against human UACC62 cells; how it was run: as §2
# [57] = system: SF-539; test: Cytostatic activity against human SF539 cells; how it was run: as §1
structure (smiles),measurement,setting,value
N=C(NO)NS(=O)(=O)c1cc(-c2nnc(-c3ccccc3)s2)c(Cl)cc1SCc1ccc2c(c1)OCO2,GI50,[1],2.27 µM
same,GI50,[2],1.53 µM
same,TGI,[2],3.94 µM
same,GI50,[3],1.7 µM
same,TGI,[3],3.15 µM
same,GI50,[4],1.75 µM
same,TGI,[4],3.28 µM
same,GI50,[5],1.36 µM
same,TGI,[5],3.01 µM
same,GI50,[6],1.77 µM
same,TGI,[6],3.74 µM
same,GI50,[7],1.98 µM
same,TGI,[7],5.52 µM
same,GI50,[8],1.85 µM
same,TGI,[8],3.59 µM
same,GI50,[9],1.53 µM
same,TGI,[9],2.93 µM
same,GI50,[10],1.68 µM
same,TGI,[10],3.5 µM
same,GI50,[11],1.81 µM
same,TGI,[11],3.34 µM
same,GI50,[12],1.71 µM
same,TGI,[12],4.98 µM
same,GI50,[13],1.64 µM
same,TGI,[13],3.03 µM
same,GI50,[14],0.24 µM
same,TGI,[14],0.8 µM
same,GI50,[15],1.7 µM
same,TGI,[15],3.08 µM
same,GI50,[16],1.62 µM
same,TGI,[16],3.45 µM
same,GI50,[17],2.03 µM
same,TGI,[17],4.42 µM
same,GI50,[18],1.58 µM
same,TGI,[18],4.28 µM
same,GI50,[19],1.68 µM
same,TGI,[19],3.95 µM
same,GI50,[20],1.93 µM
same,TGI,[20],3.71 µM
same,GI50,[21],1.77 µM
same,TGI,[21],3.85 µM
same,GI50,[22],1.82 µM
same,TGI,[22],5.1 µM
same,GI50,[23],2.01 µM
same,TGI,[23],4.02 µM
same,GI50,[24],1.69 µM
same,TGI,[24],4.15 µM
same,GI50,[25],1.52 µM
same,TGI,[25],2.84 µM
same,GI50,[26],1.79 µM
same,TGI,[26],3.56 µM
same,GI50,[27],1.67 µM
same,TGI,[27],3.11 µM
same,GI50,[28],1.73 µM
same,GI50,[29],1.85 µM
same,TGI,[29],4.13 µM
same,GI50,[30],2.41 µM
same,TGI,[30],6.61 µM
same,GI50,[31],1.67 µM
same,TGI,[31],3.23 µM
same,GI50,[32],1.76 µM
same,TGI,[32],4.52 µM
same,GI50,[33],1.68 µM
same,TGI,[33],3.37 µM
same,GI50,[34],1.14 µM
same,TGI,[34],3.08 µM
same,GI50,[35],1.63 µM
same,TGI,[35],3.55 µM
same,GI50,[36],1.46 µM
same,TGI,[36],2.86 µM
same,GI50,[37],1.38 µM
same,TGI,[37],2.77 µM
same,GI50,[38],1.65 µM
same,TGI,[38],2.99 µM
same,GI50,[39],1.28 µM
same,TGI,[39],3.54 µM
same,GI50,[40],2.06 µM
same,TGI,[40],4.36 µM
same,GI50,[41],1.68 µM
same,TGI,[41],3.53 µM
same,GI50,[42],1.74 µM
same,TGI,[42],3.47 µM
same,GI50,[43],3.68 µM
same,GI50,[44],1.96 µM
same,TGI,[44],4 µM
same,GI50,[45],2.02 µM
same,TGI,[45],4.34 µM
same,GI50,[46],1.07 µM
same,TGI,[46],2.34 µM
same,GI50,[47],1.85 µM
same,TGI,[47],3.43 µM
same,GI50,[48],0.88 µM
same,TGI,[48],4.1 µM
same,GI50,[49],1.4 µM
same,TGI,[49],2.85 µM
same,GI50,[50],1.61 µM
same,TGI,[50],3.32 µM
same,GI50,[51],1.71 µM
same,TGI,[51],3.6 µM
same,GI50,[52],1.77 µM
same,TGI,[52],3.83 µM
same,GI50,[53],2.01 µM
same,TGI,[53],3.75 µM
same,GI50,[54],1.04 µM
same,TGI,[54],3.66 µM
same,GI50,[55],1.52 µM
same,TGI,[55],3.31 µM
same,GI50,[56],1.7 µM
same,TGI,[56],3.53 µM
same,GI50,[57],2.15 µM
same,TGI,[57],4.1 µM
N=C(NO)NS(=O)(=O)c1cc(-c2nnc(-c3ccc(Cl)cc3)s2)c(Cl)cc1SCc1ccc2c(c1)OCO2,GI50,[14],1.86 µM
same,GI50,[15],1.62 µM
same,GI50,[19],3.47 µM
same,GI50,[26],2.34 µM
same,GI50,[30],2.4 µM
same,GI50,[31],3.55 µM
same,GI50,[33],5.13 µM
same,GI50,[37],2.63 µM
same,GI50,[39],3.72 µM
same,GI50,[42],2.14 µM
same,GI50,[46],1.78 µM
same,GI50,[47],2.29 µM
same,GI50,[49],10.7 µM
same,GI50,[50],2.04 µM
same,GI50,[51],2.24 µM
same,GI50,[56],2.14 µM
N=C(NO)NS(=O)(=O)c1cc(-c2nc(-c3ccccc3)cs2)c(Cl)cc1SCc1ccc2c(c1)OCO2,GI50,[19],2.82 µM
same,GI50,[33],2.34 µM
same,GI50,[37],2 µM
same,GI50,[49],1.95 µM
same,GI50,[50],1.86 µM
same,GI50,[56],2.14 µM
N=C(NO)NS(=O)(=O)c1cc(-c2nc(-c3ccc(Cl)cc3)cs2)c(Cl)cc1SCc1ccc2c(c1)OCO2,GI50,[19],25.1 µM
same,GI50,[33],12.6 µM
same,GI50,[37],3.89 µM
same,GI50,[49],11.2 µM
same,GI50,[50],6.46 µM
same,GI50,[56],7.76 µM
N=C(NO)NS(=O)(=O)c1cc(-c2nc(-c3ccccc3)no2)c(Cl)cc1SCc1ccc2c(c1)OCO2,GI50,[14],1.29 µM
same,GI50,[15],1.7 µM
same,GI50,[19],2.57 µM
same,GI50,[26],2.04 µM
same,GI50,[30],2.63 µM
same,GI50,[31],2 µM
same,GI50,[39],1.66 µM
same,GI50,[42],1.91 µM
same,GI50,[46],1.55 µM
same,GI50,[47],2 µM
same,GI50,[50],1.91 µM
same,GI50,[51],2.19 µM
same,GI50,[56],1.82 µM
